# Measurements published in ChEMBL document CHEMBL1124543, “Antiulcer agents. 4. Conformational considerations and the antiulcer activity of substituted imidazo[1,2-a]pyridines and related analogues” (1989).
# Experiments:
# Type in all cases: functional
# [1] = test system: Canis familiaris; test: Inhibition of histamine stimulated gastric acid secretion in adult mongrel dogs at 2 mg/kg i.v.; details: Canis lupus familiaris, Stomach, route intravenous
# Summary of the method: (§1)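 Mongrel dogs with surgically prepared Heidenhain pouches under histamine infusion; compound given iv (0.1–5 mg/kg) 1 h after infusion start. Pouch juice collected every 30 min, volume recorded, aliquot titrated for acid; outputs summed over 3 h post-dose, compared with the same animal's control. ED50 by linear regression.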
# [2] = test system: Canis familiaris; test: Inhibition of histamine stimulated gastric acid secretion in adult mongrel dogs at 1 mg/kg i.v.; details: Canis lupus familiaris, Stomach, route intravenous; summary of the method: as §1
# [3] = test system: Rattus norvegicus; test: Effective dose inhibiting ethanol-induced lesions was determined 1 h, after oral administration of absolute ethanol in rat
# Summary of the method: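 Rats fasted and water-deprived 20 h; compound in 0.4% methylcellulose/saline given orally (1–30 mg/kg) 30 min before oral absolute ethanol (1 mL). Killed 1 h after ethanol; stomach opened along greater curvature, linear hemorrhagic lesion lengths summed per stomach. ED50 for lesion inhibition by regression analysis.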
# [4] = test system: Canis familiaris; test: Inhibition of histamine stimulated gastric acid secretion in adult mongrel dogs at 4 mg/kg administered perorally; details: Canis lupus familiaris, Stomach, route oral
# Summary of the method: (§2)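 Heidenhain pouch mongrel dogs receiving histamine infusion; compound given orally by gavage 1 h after infusion began. Acid output from 30-min collections (volume, titrated aliquot) summed for 3 h after dosing, each dog its own control. ED50 derived by linear regression from percent inhibition across doses.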
# [5] = test system: Canis familiaris; test: Inhibition of histamine stimulated gastric acid secretion in adult mongrel dogs at 8 mg/kg compound administered perorally; details: Canis lupus familiaris, Stomach, route oral; summary of the method: as §2
# [6] = test system: Rattus norvegicus; test: Antisecretory activity of intraperitoneally injected compound (40 mg/kg) in pylorus-ligated rat
# Summary of the method: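 Rats fasted 24 h, anesthetized, pylorus ligated; compound in 2.5% Tween 80 given ip (0.5 mL/200 g) at ligation. Killed 4 h later; gastric contents volume recorded, aliquots titrated with 0.1 N NaOH for acid output. Six rats per compound, eight controls; percent inhibition computed, Student's t test.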
# [7] = test system: Canis familiaris; test: Inhibition of histamine stimulated gastric acid secretion in adult mongrel dogs at 2 mg/kg compound administered perorally; details: Canis lupus familiaris, Stomach, route oral; summary of the method: as §2
# [8] = test system: Canis familiaris; test: Effective dose required to reduce acid out put when administered perorally in dog; details: Canis lupus familiaris, po; summary of the method: as §2
# [9] = test system: Canis familiaris; test: Inhibition of histamine stimulated gastric acid secretion in adult mongrel dogs at 5 mg/kg i.v.; details: Canis lupus familiaris, Stomach, route intravenous; summary of the method: as §1
# [10] = test system: Canis familiaris; test: Effective dose required to reduce acid out put when administered intravenously in dog; details: Canis lupus familiaris, iv; summary of the method: as §1
# [11] = test system: Canis familiaris; test: Effective dose required to reduce acid out put when administered perorally in dog;Value ranges from (2.3-58.2); details: Canis lupus familiaris, po; summary of the method: as §2
# [12] = test system: Canis familiaris; test: Inhibition of histamine stimulated gastric acid secretion in adult mongrel dogs at 0.1 mg/kg compound administered intravenously; details: Canis lupus familiaris, Stomach, route intravenous; summary of the method: as §1
# [13] = test system: Canis familiaris; test: Effective dose required to reduce acid out put when administered perorally in dog;Value ranges from(1.6-13.4).; details: Canis lupus familiaris, po; summary of the method: as §2
# [14] = test system: Canis familiaris; test: Effective dose required to reduce acid out put when administered intravenously in dog;Value ranges from […]; details: Canis lupus familiaris, iv; summary of the method: as §1
Structure (SMILES),inhibition in vivo at 2 mg/kg [1],inhibition in vivo at 1 mg/kg [2],ED50 [3],inhibition in vivo at 4 mg/kg [4],inhibition in vivo at 8 mg/kg [5],Inhibition [6],inhibition in vivo at 5 mg/kg [9],other results
Cc1nc2c(/C=C\c3ccccc3)cccn2c1CC#N,76%,79%,2 mg/kg,0%,41%,49%,,
Cc1nc2c(/C=C\c3ccsc3)cccn2c1C,82%,64%,24 mg/kg,38%,79%,54%,,inhibition in vivo at 2 mg/kg [7]: 5%; ED50 [8]: 4.8 mg/kg
Cc1nc2c(/C=C/c3ccccc3)cccn2c1CC#N,0%,,3 mg/kg,,2%,18%,18%,
CCc1nc2c(/C=C\c3ccccc3)cccn2c1C,42%,,,,21%,96%,,
C(=C/c1cccn2c3c(nc12)CCC3)/c1ccccc1,,,5.2 mg/kg,,,24%,8%,
Cc1nc2c(/C=C/c3ccccc3)cccn2c1C,26%,,10.4 mg/kg,,3%,39%,,
Cc1nc2c(/C=C\c3ccccc3)nccn2c1C,,,5.2 mg/kg,,0%,74%,0%,
Cc1nc2c(/C=C\c3ccccc3)cccn2c1C,76%,62%,,37%,74%,83%,86%,inhibition in vivo at 2 mg/kg [7]: 25%; ED50 [10]: 0.7 mg/kg; ED50 [8]: 4.8 mg/kg
C/C(=C\c1cccn2c(C)c(C)nc12)c1ccccc1,65%,72%,,17%,37%,98%,,
Cc1nc2c(C/C=C\c3ccccc3)cccn2c1N,,,6.4 mg/kg,,0%,4%,20%,
Cc1nc2c(CCc3ccccc3)cccn2c1N,,,,,,,,ED50 [10]: 1 mg/kg; ED50 [11]: 6.7 mg/kg; inhibition in vivo at 0.1 mg/kg [12]: 26%
C(=C/c1cccn2c3c(nc12)CCCC3)/c1ccccc1,0%,,7.3 mg/kg,,,62%,,
Cc1nc2c(C#Cc3ccccc3)nccn2c1C,,,3.7 mg/kg,,11%,0%,0%,
Cc1nc2c(/C=C/c3ccccc3)cccn2c1N,24%,,13 mg/kg,,6%,33%,0%,
Cc1nc2cc(/C=C/c3ccccc3)ccn2c1C,,,,,0%,40%,0%,
C/C(=C\c1ccccc1)c1cccn2c(C)c(C)nc12,44%,,5 mg/kg,,29%,71%,,
Cc1nc2c(C/C=C\c3ccccc3)cccn2c1C,,,5.5 mg/kg,,0%,58%,0%,
Cc1nc2c(/C=C\Cc3ccccc3)cccn2c1C,47%,24%,6.6 mg/kg,13%,54%,96%,,
Cc1nc2c(/C=C\Cc3ccccc3)cccn2c1N,,32%,8.6 mg/kg,0%,,52%,,
CCc1c(C)nc2c(/C=C\c3ccccc3)cccn12,12%,,0.8 mg/kg,,21%,65%,,
Cc1nc2c(C/C=C/c3ccccc3)cccn2c1CC#N,,,12 mg/kg,,,27%,4%,
Cc1nc2ccc(/C=C/c3ccccc3)cn2c1C,,,1.7 mg/kg,,0%,55%,0%,
Cc1nc2c3c(ccn2c1CC#N)CCC(c1ccccc1)O3 (stereo not given),,,1.7 mg/kg,,,,,ED50 [13]: 3.7 mg/kg; ED50 [14]: 0.06 mg/kg
Cc1nc2cccc(/C=C/c3ccccc3)n2c1C,,,5.5 mg/kg,0%,,,0%,
Cc1nc2c(OCc3ccccc3)cccn2c1C,,90%,10 mg/kg,0%,26%,99%,,
Cc1nc2c(/C=C\c3ccccc3)cccn2c1N,62%,66%,23 mg/kg,,4%,83%,67%,inhibition in vivo at 2 mg/kg [7]: 0%
Cc1nc2c(/C=C/Cc3ccccc3)cccn2c1CC#N,,69%,4 mg/kg,53%,82%,,78%,inhibition in vivo at 2 mg/kg [7]: 43%; ED50 [10]: 1 mg/kg; ED50 [8]: 4 mg/kg; inhibition in vivo at 0.1 mg/kg [12]: 9%
